Data set [1] can be described thus: Induction of breaking of pre-formed carboxymethyl lysine-enriched advanced glycation end product formation using BSA and glyoxylic acid assessed as increase in primary amine content at 400 uM after 24 hrs by TNBSA assay relative to pre-formed CML-enriched AGE. In a few lines:
(§1)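 CML-enriched AGE-BSA was pre-formed from 50 mg/mL BSA and 25 mM glyoxylic acid with sodium cyanoborohydride over 48 h, then purified by dialysis. The glycated protein was exposed to 2-AIs for 24 h. Free primary amines were quantified by TNBSA and compared with untreated CML-BSA. DMSO and PBS served as vehicle controls, with aminoguanidine as reference.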

A short description of data set [2]: Induction of breaking of pre-formed carboxymethyl lysine-enriched advanced glycation end product formation using BSA and glyoxylic acid assessed as increase in primary amine content at 400 uM after 24 hrs by TNBSA assay relative to BSA alone. In a few lines: as §1
A short description of data set [3]: Induction of breaking of pre-formed carboxymethyl lysine-enriched advanced glycation end product formation using BSA and glyoxylic acid assessed as increase in primary amine content at 400 uM after 24 hrs by TNBSA assay relative to 4,4'-(butane-1,4-diyl)bis(1H-imidazol-2-amine) dihydrochloride.
Data set [4] is described as follows: Inhibition of advanced glycation end product formation assessed as protection of reactive primary amines by measuring increase in primary amine level at 100 uM incubated for 7 days using BSA and glycolaldehyde by TNBSA assay. In kind it is physicochemical. The settings on record: 168 h. In a few lines:
(§2)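 BSA was modified with glycolaldehyde in the presence of 2-AIs. Total primary amines were quantified by TNBSA, independent of fluorescence. Protection appears as preserved free amines relative to GO-modified BSA, with basal free-amine level of BSA before GO/2-AI treatment as reference. DMSO and PBS served as vehicle controls, with aminoguanidine as comparator.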

The nature of data set [5]: Inhibition of advanced glycation end product formation assessed as protection of reactive primary amines by measuring increase in primary amine level at 100 uM incubated for 7 days using BSA and glycolaldehyde by TNBSA assay relative to control BSA. In kind it is physicochemical. Also on record: scale not given: the % may be the effect or the level left. The settings on record: 168 h. In a few lines: as §2

A short description of data set [6]: Inhibition of advanced glycation end product formation assessed as protection of reactive primary amines by measuring primary amine reduction using BSA and glycolaldehyde by TNBSA assay. In kind it is physicochemical. Also noted: scale not given: the % may be the effect or the level left. The method, boiled down: as §2
Data set [7] is described as follows: Inhibition of advanced glycation end product formation using BSA and glycolaldehyde at 400 uM by standard fluorescence based assay. Format: physicochemical.
Data set [8] in a line: Inhibition of advanced glycation end product formation using BSA and glycolaldehyde at 40 uM by standard fluorescence based assay. In kind it is physicochemical.
A short description of data set [9]: Induction of breaking of pre-formed advanced glycation end product formation using BSA assessed as restoration of glycated -BSA primary amine content after 24 hrs by TNBSA assay.

SMILES strings stand for the structures. The source made the active and inactive calls. No cut-off for these calls is given here.

Data on eight compounds can be found in ChEMBL document CHEMBL3621175, “Second generation 2-aminoimidazole based advanced glycation end product inhibitors and breakers” (Bioorg Med Chem Lett, 2015).

On to `NCCCc1c[nH]c(N)n1`, for which the Activity in data set [1] came out at 110%; in [2], 67.5%; in data set [3] it was 79.4%. Moreover, the “inhibition (INH)” value in data set [4] is “Active”.

Take `NCCCCc1c[nH]c(N)n1`: the Activity in data set [5] was 44.6%; in [1], 97.9%; in [2], 52.5%; in [3], 64.5%. Moreover, the “inhibition (INH)” value in data set [4] is recorded as “Active”.

For the compound `Nc1nc(Cc2c[nH]c3ccccc23)c[nH]1`, the “inhibition (INH)” value in [4] is “Active”.

Turning to `Nc1nc(CCCCc2c[nH]c(N)n2)c[nH]1`, the Activity came out at 3.6% in data set [6] and 78.9% in data set [9]. Besides, the “inhibition (INH)” value is recorded as 44.6% in [7], “Active” in data set [4] and 5.6% in data set [8].

For the compound `N=C(N)NN`, the result in [1], in data set [2] and in data set [3] was inactive.

With `Nc1nc(Cc2c[nH]cn2)c[nH]1`, in [4], the “inhibition (INH)” value is “Active”.

For the compound `N=C(N)NCCCc1c[nH]c(N)n1`, in data set [4], the “inhibition (INH)” value was “Active”.

Take `Nc1nc(Cc2ccc(O)cc2)c[nH]1`: the “inhibition (INH)” value in data set [4] is “Active”.
